Assay results: ChEMBL document CHEMBL1122142, “Synthesis and antiinflammatory activity of hexahydrothiopyrano[4,3-c]pyrazoles and related analogues” (J Med Chem, 1982)

What was measured:
Mus musculus [1] = experiment: The compound was evaluated for the mouse active Arthus (MAA) reaction activity for an ip dose of 150 mg/kg in mouse; 31-40%; format: functional; conditions: route intraperitoneal
Summary of the method: (§1)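 CD-1 mice were sensitized ip with a 1:1 Freund's complete adjuvant emulsion containing BSA in saline, 5 weeks before challenge. Compound was suspended in 1% Na CMC in pyrogen-free saline and given as one ip or oral dose 1 h before skin challenge with BSA. Screening doses were 150 mg/kg ip and 300 mg/kg po, with some at 75 or 50 mg/kg ip. Lesions were excised 3.5 h after challenge and weighed against controls.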

Cavia porcellus [2] = experiment: The compound was evaluated for the delayed hypersensitivity skin reaction (DHSR) activity after subcutaneous administration; 15/21
Cavia porcellus [3] = experiment: Tested in delayed hypersensitivity skin reaction (DHSR) after subcutaneous administration, activity reported as percent inhibition of erythema/induration of lesion; 19/23; format: functional
Mus musculus [4] = experiment: The compound was evaluated for the mouse active Arthus (MAA) reaction activity for an ip screening dose of 75 mg/kg in mouse; format: functional; conditions: route intraperitoneal; summary of the method: as §1
Mus musculus [5] = experiment: The compound was evaluated for the mouse active Arthus (MAA) reaction activity for peroral screening dose of 150 mg/kg in mouse; format: functional; conditions: route oral
Mus musculus [6] = experiment: Mouse active Arthus (MAA) reaction activity was determined for an peroral dose of 300 mg/kg in mouse; format: functional; conditions: route oral
Mus musculus [7] = experiment: Mouse active Arthus (MAA) reaction activity was determined for an ip dose of 150 mg/kg in mouse; 31-40%; format: functional; conditions: route intraperitoneal
Cavia porcellus [8] = experiment: The compound was evaluated for the delayed hypersensitivity skin reaction (DHSR) activity after subcutaneous administration; 11/33
Cavia porcellus [9] = experiment: Tested in delayed hypersensitivity skin reaction (DHSR) after subcutaneous administration, activity reported as percent inhibition of erythema/induration of lesion; 6/12; format: functional
Summary of the method: (§2)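 Male Hartley guinea pigs were sensitized with Mycobacterium tuberculosis in Freund's incomplete adjuvant, injected into each hind footpad and subcutaneously at the neck. After 3 weeks, 1.2 μg PPD was given intradermally. Compound in sesame oil was given sc, 3 animals per group, 30 min before and 5 h after PPD; screening dose 50 mg/kg.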

Mus musculus [10] = experiment: The compound was evaluated for the mouse active Arthus (MAA) reaction activity for an ip dose of 150 mg/kg in mouse; format: functional; conditions: route intraperitoneal; summary of the method: as §1
Cavia porcellus [11] = experiment: Tested in delayed hypersensitivity skin reaction (DHSR) after subcutaneous administration, activity reported as percent inhibition of erythema/induration of lesion; 14/25; format: functional
Mus musculus [12] = experiment: The compound was evaluated for the mouse active Arthus (MAA) reaction activity for an ip screening dose of 75 mg/kg; 21-30%; format: functional; conditions: route intraperitoneal; summary of the method: as §1
Cavia porcellus [13] = experiment: Tested in delayed hypersensitivity skin reaction (DHSR) after subcutaneous administration, activity reported as percent inhibition of erythema/induration of lesion; 13/52; format: functional
[14] = Acute toxicity as LD50 value was determined in mice administered intraperitoneally; format: organism-based; conditions: mouse, in vivo, ip
[15] = Acute toxicity as LD50 value was determined in mice administered orally; format: organism-based; conditions: mouse, in vivo, po
Mus musculus [16] = experiment: The compound was evaluated for the mouse active Arthus (MAA) reaction activity expressed as inhibitory dose after ip administration; format: functional; conditions: read-out: ID50 (the source's name); summary of the method: as §1
Mus musculus [17] = experiment: The compound was evaluated for the mouse active Arthus (MAA) reaction activity expressed as inhibitory dose after oral administration; format: functional; conditions: read-out: ID50 (the source's name); summary of the method: as §1
Mus musculus [18] = experiment: Inhibition of Mouse Active Arthus reaction following 150 mg/Kg i.p.; 41-60% inhibition.; format: functional; conditions: Mus musculus, ip
Rattus norvegicus [19] = experiment: Carrageenan-induced edema was determined after intraperitoneal administration; format: functional; conditions: ip, read-out: ID50 (the source's name)
Summary of the method: (§3)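 Adult male Sprague-Dawley (CD) rats, 160–200 g. Single dose in 1% CMC given 2 h before footpad injection of 0.05 mL 1% carrageenin in pyrogen-free saline. Paws removed and weighed at 3 h, with the contralateral paw as control. ID50 is the dose giving 50% edema inhibition.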

Rattus norvegicus [20] = experiment: Carrageenan-induced edema was determined after oral administration; format: functional; conditions: read-out: ID50 (the source's name); summary of the method: as §3
Rattus norvegicus [21] = experiment: Adjuvant-induced arthritis was determined for a dose of 150 mg/kg administered intraperitoneally; 16/72; format: functional; conditions: ip, route intraperitoneal
Summary of the method: (§4)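 Male Lewis rats; day 0, 0.50 mg desiccated Mycobacterium butyricum in 0.10 mL light mineral oil into left plantar paw. Compound dissolved or suspended in 1% CMC, dosed daily for 21 days starting the day before adjuvant. On day 21, injected and noninjected hind paws weighed. Values are percent inhibition, local (injected paw)/systemic (noninjected paw).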

Rattus norvegicus [22] = experiment: Adjuvant-induced arthritis was determined for a dose of 150 mg/kg administered orally; 17/0; format: functional; conditions: po; summary of the method: as §4
Rattus norvegicus [23] = experiment: Adjuvant-induced arthritis was determined for a dose of 75 mg/kg intraperitoneal administration; 28/78; format: functional; conditions: ip; summary of the method: as §4
Rattus norvegicus [24] = experiment: Adjuvant-induced arthritis was determined for a dose of 75 mg/kg oral administration; 1/0; format: functional; summary of the method: as §4
[25] = Therapeutic ratio was determined for intraperitoneal administration; format: ADME; conditions: ip; read-out: TR
Cavia porcellus [26] = experiment: The compound was evaluated for the delayed hypersensitivity skin reaction (DHSR) activity after subcutaneous administration; 8/19
Cavia porcellus [27] = experiment: Tested in delayed hypersensitivity skin reaction (DHSR) after subcutaneous administration, activity reported as percent inhibition of erythema/induration of lesion; 17/49; format: functional
Cavia porcellus [28] = experiment: Tested in delayed hypersensitivity skin reaction (DHSR) after subcutaneous administration, activity reported as percent inhibition of erythema/induration of lesion; 18/50; format: functional
Mus musculus [29] = species on record: Mus musculus; experiment: The compound was evaluated for the mouse active Arthus (MAA) reaction activity expressed as inhibitory dose.; format: functional; conditions: read-out: ID50 (the source's name); summary of the method: as §1
Mus musculus [30] = experiment: Inhibition of Mouse active Arthus (MAA) reaction activity was determined for peroral dose of 300 mg/kg in mouse; 21-30%; format: functional; conditions: route oral
Mus musculus [31] = experiment: Mouse active Arthus (MAA) reaction activity was determined for an ip dose of 150 mg/kg in mouse; format: functional; conditions: route intraperitoneal
[32] = Therapeutic ratio was determined for peroral administration; conditions: po; read-out: TR
Cavia porcellus [33] = experiment: Tested in delayed hypersensitivity skin reaction (DHSR) after subcutaneous administration, activity reported as percent inhibition of erythema/induration of lesion; 3/10; format: functional; summary of the method: as §2
Cavia porcellus [34] = experiment: Tested in delayed hypersensitivity skin reaction (DHSR) after subcutaneous administration, activity reported as percent inhibition of erythema/induration of lesion; 2/0; format: functional
Cavia porcellus [35] = experiment: Tested in delayed hypersensitivity skin reaction (DHSR) after subcutaneous administration, activity reported as percent inhibition of erythema/induration of lesion; 5/2; format: functional; summary of the method: as §2
Mus musculus [36] = experiment: Inhibition of Mouse active Arthus (MAA) reaction activity was determined for an ip dose of 150 mg/kg in mouse; 21-30%; format: functional; conditions: route intraperitoneal
Cavia porcellus [37] = experiment: Tested in delayed hypersensitivity skin reaction (DHSR) after subcutaneous administration, activity reported as percent inhibition of erythema/induration of lesion; 9/30; format: functional; summary of the method: as §2
Cavia porcellus [38] = experiment: Tested in delayed hypersensitivity skin reaction (DHSR) after subcutaneous administration, activity reported as percent inhibition of erythema/induration of lesion; 10/0; format: functional
Cavia porcellus [39] = experiment: Tested in delayed hypersensitivity skin reaction (DHSR) after subcutaneous administration, activity reported as percent inhibition of erythema/induration of lesion; 22/51; format: functional

In the case of `CCCn1nc(-c2ccc(C)cc2)c2c1/C(=C/c1ccc(C)cc1)CSC2`, the inhibition in vivo at 150 mg/kg (Mus musculus [1]) is reported as 31% and the Activity (Cavia porcellus [2]) is reported as 15.

For `Cc1ccc(/C=C2\CS(=O)(=O)Cc3c(-c4ccc(C)cc4)nn(CC(F)(F)F)c32)cc1`, the Activity (Cavia porcellus [3]) was 19, the inhibition in vivo at 75 mg/kg (Mus musculus [4]) was over 60% and the inhibition in vivo at 150 mg/kg (Mus musculus [5]) was under 20%.

`CCCN1N=C2/C(=C/c3ccc(C)cc3)CSCC2C1c1ccc(C)cc1` (stereo unspecified) gave an inhibition in vivo at 300 mg/kg (Mus musculus [6]) of under 20%, an inhibition in vivo at 150 mg/kg (Mus musculus [7]) of 31% and an Activity (Cavia porcellus [8]) of 11.

`CCCCN1N=C2/C(=C/c3cccnc3)CSCC2C1c1cccnc1` (stereo unspecified) showed an Activity (Cavia porcellus [9]) of 6 and an inhibition in vivo at 150 mg/kg (Mus musculus [10]) of under 20%.

Compound `CCCn1nc(-c2ccc(C)cc2)c2c1/C(=C/c1ccc(C)cc1)CS(=O)(=O)C2` has an Activity (Cavia porcellus [11]) of 14 and an inhibition in vivo at 75 mg/kg (Mus musculus [12]) of 21%.

In the case of `CCCN1N=C2/C(=C/c3ccc(C)cc3)CS(=O)(=O)CC2C1c1ccc(C)cc1` (stereo unspecified), the Activity (Cavia porcellus [13]) is reported as 13, the LD50 [14] is reported as 3400 mg/kg and the LD50 [15] is reported as over 4000 mg/kg. The ED50 (Mus musculus [16]) was 140 mg/kg, the ED50 (Mus musculus [17]) was over 600 mg/kg and the inhibition in vivo at 150 mg/kg (Mus musculus [18]) was 41%. The ED50 (Rattus norvegicus [19]) was 84 mg/kg, the ED50 (Rattus norvegicus [20]) was 250 mg/kg and the inhibition in vivo at 150 mg/kg (Rattus norvegicus [21]) was 16%. For the same compound, the inhibition in vivo at 150 mg/kg (Rattus norvegicus [22]) was 17%, the inhibition in vivo at 75 mg/kg (Rattus norvegicus [23]) was 28% and the inhibition in vivo at 75 mg/kg (Rattus norvegicus [24]) was 1%. The selectivity ratio [25] was 24.

With `CCCN1N=C2/C(=C/c3ccccc3C)CSCC2C1c1ccccc1C` (stereo unspecified) the inhibition in vivo at 150 mg/kg (Mus musculus [7]) was 31% and the Activity (Cavia porcellus [26]) was 8.

Compound `CCCN1N=C2/C(=C/c3ccc(OC)cc3)CS(=O)(=O)CC2C1c1ccc(OC)cc1` (stereo unspecified) has an Activity (Cavia porcellus [27]) of 17, an inhibition in vivo at 300 mg/kg (Mus musculus [6]) of under 20% and an inhibition in vivo at 150 mg/kg (Mus musculus [7]) of 31%.

With `COc1ccc(/C=C2\CS(=O)(=O)CC3C2=NN(CCCN2CCN(C)CC2)C3c2ccc(OC)cc2)cc1.O=C(O)/C=C\C(=O)O` (stereo unspecified) the Activity (Cavia porcellus [28]) was 18, the LD50 [14] was 280 mg/kg and the LD50 [15] was over 1200 mg/kg. It also gave an ED50 (Mus musculus [16]) of 30 mg/kg, an ED50 (Mus musculus [17]) of 234 mg/kg and an ED50 (Mus musculus [29]) of 30 mg/kg. It also gave an inhibition in vivo at 300 mg/kg (Mus musculus [30]) of 21%, an inhibition in vivo at 150 mg/kg (Mus musculus [31]) of over 60% and a selectivity ratio [25] of 9.6. For the same compound, the selectivity ratio [32] was over 5.1.

For `CCCN1N=C2/C(=C/c3ccccc3)CS(=O)(=O)CC2C1c1ccccc1` (stereo unspecified), the Activity (Cavia porcellus [33]) was 3, the inhibition in vivo at 300 mg/kg (Mus musculus [30]) was 21% and the inhibition in vivo at 150 mg/kg (Mus musculus [18]) was 41%.

`CSc1ccc(/C=C2\CSCC3C2=NN(C(C)=O)C3c2ccc(SC)cc2)cc1` (stereo unspecified) showed an Activity (Cavia porcellus [34]) of 2 and an inhibition in vivo at 150 mg/kg (Mus musculus [7]) of 31%.

`CC(C)n1nc(-c2cccc(C(F)(F)F)c2)c2c1/C(=C/c1cccc(C(F)(F)F)c1)CS(=O)(=O)C2` showed an Activity (Cavia porcellus [35]) of 5 and an inhibition in vivo at 150 mg/kg (Mus musculus [36]) of 21%.

`CCCN1N=C2/C(=C/c3ccccc3)COCC2C1c1ccccc1` (stereo unspecified) showed an Activity (Cavia porcellus [37]) of 9 and an inhibition in vivo at 150 mg/kg (Mus musculus [36]) of 21%.

`Cc1ccc(/C=C2\CS(=O)(=O)CC3C2=NN(CCc2ccccc2)C3c2ccc(C)cc2)cc1` (stereo unspecified) gave an Activity (Cavia porcellus [38]) of 10.

In the case of `CN1CCN(CCCN2N=C3/C(=C/c4ccccc4)COCC3C2c2ccccc2)CC1` (stereo unspecified), the Activity (Cavia porcellus [39]) is reported as 22.
